Measured values: ChEMBL document CHEMBL1157184, “Hymenoic acid, a novel specific inhibitor of human DNA polymerase lambda from a fungus of Hymenochaetaceae sp” (Bioorg Med Chem, 2008)

Columns and labels:
[1] = compound: C/C(=C\CC[C@H](C)C(=O)O)[C@H]1CC[C@H](C(=O)O)CC1; experiment: Inhibition of human DNA polymerase lambda at 20 uM using template primer as substrate
Summary of the method: (§1)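 Kinetics on full-length human pol λ at 0, 20, 40 and 60 μM compound, varying either the template-primer poly(dA)/oligo(dT)12-18 or the nucleotide substrate dTTP. Km and Vmax (pmol/h) came from Lineweaver-Burk plots and Ki from Dixon plots.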

[2] = compound: C/C(=C\CC[C@H](C)C(=O)O)[C@H]1CC[C@H](C(=O)O)CC1; experiment: Inhibition of human DNA polymerase lambda at 40 uM using template primer as as substrate; summary of the method: as §1
[3] = compound: C/C(=C\CC[C@H](C)C(=O)O)[C@H]1CC[C@H](C(=O)O)CC1; experiment: Inhibition of human DNA polymerase lambda at 60 uM using template primer as as substrate; summary of the method: as §1
[4] = compound: C/C(=C\CC[C@H](C)C(=O)O)[C@H]1CC[C@H](C(=O)O)CC1; experiment: Inhibition of human DNA polymerase lambda at 20 uM using nucleotide as substrate; summary of the method: as §1
[5] = compound: C/C(=C\CC[C@H](C)C(=O)O)[C@H]1CC[C@H](C(=O)O)CC1; experiment: Inhibition of human DNA polymerase lambda at 40 uM using nucleotide as substrate; summary of the method: as §1
[6] = compound: C/C(=C\CC[C@H](C)C(=O)O)[C@H]1CC[C@H](C(=O)O)CC1; experiment: Inhibition of human DNA polymerase lambda at 60 uM using nucleotide as substrate; summary of the method: as §1

B1: DNA polymerase lambda (Homo sapiens), Q9UGP5 (protein)
chain: MDPRGILKAFPKRQKIHADASSKVLAKIPRREEGEEAEEWLSSLRAHVVRTGIGRARAELFEKQIVQHGGQLCPAQGPGVTHIVVDEGMDYERALRLLRLPQLPPGAQLVKSAWLSLCLQERRLVDVAGFSIFIPSRYLDHPQPSKAEQDASIPPGTHEALLQTALSPPPPPTRPVSPPQKAKEAPNTQAQPISDDEASDGEETQVSAADLEALISGHYPTSLEGDCEPSPAPAVLDKWVCAQPSSQKATNHNLHITEKLEVLAKAYSVQGDKWRALGYAKAINALKSFHKPVTSYQEACSIPGIGKRMAEKIIEILESGHLRKLDHISESVPVLELFSNIWGAGTKTAQMWYQQGFRSLEDIRSQASLTTQQAIGLKHYSDFLERMPREEATEIEQTVQKAAQAFNSGLLCVACGSYRRGKATCGDVDVLITHPDGRSHRGIFSRLLDSLRQEGFLTDDLVSQEENGQQQKYLGVCRLPGPGRRHRRLDIIVVPYSEFACALLYFTGSAHFNRSMRALAKTKGMSLSEHALSTAVVRNTHGCKVGPGRVLPTPTEKDVFRLLGLPYREPAERDW
Vmax [1]: 62.5 pmol/h | Vmax [2]: 48.8 pmol/h | Vmax [3]: 40.8 pmol/h | Vmax [4]: 40 pmol/h | Vmax [5]: 32.3 pmol/h | Vmax [6]: 27 pmol/h
